{
  "source": "paper PMC4136418",
  "about": "(Drug development and industrial pharmacy, 2013)",
  "key": {"HIV": {"system": "HIV", "details": "cited from earlier work"}, "[1]": {"experiment": "In vitro cytotoxicity, MTT assay, CaSki cells", "format": "cell-based", "details": "human", "outline": "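Cells are grown at 37 °C in 5% CO2 with 10% FBS and penicillin-streptomycin: A 431 in DMEM, CaSki in RPMI 1640. They are seeded at 1 × 10^4/well, grown 24 h, then exposed to 1 ng/ml–50 μg/ml compound for 24, 48 or 72 h. Fresh medium plus MTT (5 mg/ml solution) follows for 4 h. Formazan is dissolved in DMSO and read at 595 nm; n = 8.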"}, "Caco-2 cell monolayers": {"system": "Caco-2 cell monolayers", "experiment": "Transport across Caco-2 cell monolayers", "format": "in vitro ADME, human", "outline": "(§1)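 Caco-2 cells (passages 27–32) are grown on 4.2 cm2 polycarbonate inserts and used on days 21–24 if TEER exceeds 600 Ωcm2. HBSS is buffered with […] (pH 5.5, 6.5) or HEPES (pH 7.4); monolayers are preincubated 20 min. The pH study uses 25 μg/ml apical, basolateral pH 7.4. Bidirectional runs use 2.5–250 μg/ml at pH 7.4. Incubation is 2 h at 37 °C with sampling to 120 min; HPLC gives Papp = (dQ/dt)/(A×C0); n = 3.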"}, "[2]": {"experiment": "Transport across Caco-2 cell monolayers", "format": "in vitro ADME, human", "details": "human; for Papp A→B at 2 h, 25 μg/ml: Caco-2, Papp (a–b)", "outline": "as §1"}, "Stability study": {"experiment": "Stability study", "format": "physicochemical", "details": "all test conditions: pH 3.0–9.0, 25, 40 or 65 °C, light, 0.02% hydrogen peroxide; up to 21 days"}, "Dynamic vapor sorption": {"experiment": "Dynamic vapor sorption", "format": "physicochemical", "details": "25°C/80% RH", "outline": "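Test compound powder (about 7 mg) is dried at 0% RH for at least 2 h at 40 °C. Sorption then runs isothermally at 25 °C, with RH stepped from 0 to 90% and back to 0%.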"}, "[3]": {"experiment": "Solubility in buffers, Vaginal Fluid Simulant and organic solvents", "format": "physicochemical"}, "[4]": {"experiment": "Human ectocervical tissue permeability study", "format": "in vitro ADME"}, "HIV-1 [5]": {"system": "HIV-1", "format": "cell-based", "details": "for Anti-HIV activity: drug present at constant levels throughout the HIV infection process, 48 h"}, "HIV-1 [6]": {"system": "HIV-1", "format": "cell-based", "details": "16 h pretreatment, drug removed before HIV exposure"}},
  "data": [
    {"compound": "C#C[C@]1(CO)O[C@@H](n2cnc3c(N)nc(F)nc32)C[C@@H]1O", "note": "[EFdA, 4′-Ethynyl-2-fluoro-2′-deoxyadenosine]", "values": [
      {"measurement": "EC50", "setting": "HIV", "value": "~0.07", "unit": "nM"},
      {"measurement": "CC50 at 48 h", "setting": "[1]", "value": "47.8 ± 12.4", "unit": "µg/mL"},
      {"measurement": "CC50 at 72 h", "setting": "[1]", "value": "41.1 ± 8.78", "unit": "µg/mL"},
      {"measurement": "Absorptive transport (a–b), drug in receptor compartment", "setting": "Caco-2 cell monolayers; 2.5 μg/ml, pH 7.4, HPLC LOD 0.05 μg/ml", "value": "no EFdA was detected"},
      {"measurement": "Papp (b-a), fold lower than low and medium concentration treatments", "setting": "Caco-2 cell monolayers; high concentration group (250 μg/ml)", "value": "about 2 fold"},
      {"measurement": "Papp at 2 h", "setting": "[2]; Caco-2", "value": "< 1", "unit": "×10⁻⁶ cm/s"},
      {"measurement": "efflux ratio at 2 h, 25 μg/ml", "setting": "[2]; Caco-2", "value": 8.01},
      {"measurement": "efflux ratio at 2 h, 250 μg/ml", "setting": "[2]; Caco-2", "value": 2.74},
      {"measurement": "Papp A→B at 2 h, 25 μg/ml", "setting": "[2]; apical pH 5.5, basolateral pH 7.4", "value": 0.367, "unit": "×10⁻⁶ cm/s"},
      {"measurement": "Papp A→B at 2 h, 25 μg/ml", "setting": "[2]; apical pH 6.5, basolateral pH 7.4", "value": 0.436, "unit": "×10⁻⁶ cm/s"},
      {"measurement": "Papp A→B at 2 h, 250 μg/ml", "setting": "[2]; Caco-2, pH 7.4, Papp (a–b), 250 μg/ml, pH 7.4 both sides", "value": 0.595, "unit": "×10⁻⁶ cm/s"},
      {"measurement": "Drug remaining", "setting": "Stability study", "value": "> 95", "unit": "%"},
      {"measurement": "Moisture absorbed", "setting": "Dynamic vapor sorption", "value": "approximately 10 % w/w"},
      {"measurement": "solubility at 120 h", "setting": "[3]; PBS, pH 6", "value": "799 ± 8.7", "unit": "µg/mL"},
      {"measurement": "solubility", "setting": "[3]; Vaginal Fluid Simulant, pH 4.2", "value": 887, "unit": "µg/mL"},
      {"measurement": "solubility at 120 h", "setting": "[3]; acid phthalate buffer, pH 3", "value": "1510 ± 68.4", "unit": "µg/mL"},
      {"measurement": "solubility at 120 h", "setting": "[3]; acid phthalate buffer, pH 4", "value": "1360 ± 48.3", "unit": "µg/mL"},
      {"measurement": "solubility at 120 h", "setting": "[3]; acid phthalate buffer, pH 4, aqueous buffer, thermodynamic from solid", "value": "1620 ± 55.9", "unit": "µg/mL"},
      {"measurement": "Change in solubility", "setting": "[3]; from pH 6–9", "value": "no obvious change in solubility"},
      {"measurement": "Change in solubility with increase in ionic strength", "setting": "[3]; pH 7.0 and 9.0", "value": "statistically significant decrease"},
      {"measurement": "Papp at 6 h, 500 μg/ml", "setting": "[4]; female, human, pH 7.4", "value": 0.834, "unit": "×10⁻⁶ cm/s"},
      {"measurement": "Tissue morphology after exposure", "setting": "[4]; human ectocervical tissues pre- and post-treatment", "value": "lack of any significant morphological changes"},
      {"measurement": "Selectivity index (CC50/EC50)", "setting": "HIV-1 [5]; cell-based studies", "value": "greater than 1 × 10^3"},
      {"measurement": "Anti-HIV activity", "setting": "HIV-1 [5]", "value": "highly potent inhibitors"},
      {"measurement": "Potency relative to UC781", "setting": "HIV-1 [5]; drug present throughout infection", "value": "about two-fold more potent than UC781"},
      {"measurement": "Protective or memory effect", "setting": "HIV-1 [6]", "value": "retained anti-HIV protection similar to that seen when EFdA was present throughout the infection"}
    ]},
    {"compound": "CC(C)=CCOc1cc(NC(=S)c2ccoc2C)ccc1Cl", "note": "[UC781, reference compound]", "values": [
      {"measurement": "Anti-HIV activity", "setting": "HIV-1 [5]", "value": "highly potent inhibitors"},
      {"measurement": "Protective or memory effect", "setting": "HIV-1 [6]", "value": "substantial diminution of anti-HIV protection"}
    ]}
  ]
}
